The values that follow come from ChEMBL document CHEMBL4828755, “A sulfonyl fluoride derivative inhibits EGFRL858R/T790M/C797S by covalent modification of the catalytic lysine” (Eur J Med Chem, 2021).

Calls of active or inactive are those of the source. The rule behind the calls is not given here.

The term inhibition denotes the percentage by which the read-out fell short of the control. By IC50 is commonly meant the midpoint of a concentration-inhibition curve.

Experiment [1] has as its system Epidermal growth factor receptor (Homo sapiens), P00533 [L858R,T790M,C797S]. Description: Irreversible inhibiton of EGFR L858R/T790M/C797S triple mutant (unknown origin) assessed as residual enzyme activity using fluoresceine-labelled poly-GT peptide as substrate preincubated with enzyme for 3 hrs at 10XIC50 followed by 100-fold dilution and measured after 30 mins by rapid dilution assay based TR-FRET analysis. Conditions: time 210.0 min. In a few lines: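 It was then diluted 100-fold into Kinase Buffer A containing poly-GT substrate and 9 μM ATP. After 30 min, EDTA quench plus Eu-PY20 were added for 30 min before TR-FRET. Activity is given as % of no-inhibitor control; n = 5.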

The test system is the same in experiment [2]. The experiment is described as follows: Ratio of IC50 for EGFR L858R/T790M/C797S triple mutant (unknown origin) using fluoresceine-labelled poly-GT peptide as substrate incubated for 1 hr to IC50 for EGFR L858R/T790M/C797S triple mutant (unknown origin) using fluoresceine-labelled poly-GT peptide as substrate preincubated with enzyme for 3 hrs followed by substrate and ATP addition.

The target in experiment [3] is Tyrosine-protein kinase Lck (Homo sapiens) (UniProt P06239). Description: Inhibition of human recombinant LCK at 100 nM by Z'-LYTE assay. In a few lines: (§1)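 Z'-LYTE FRET kinase panel; phosphorylation of a reference peptide measured with ATP at each enzyme's Km. Compounds tested in 1% DMSO at 0.1 and/or 1 μM. Values are means of two independent experiments with standard deviations.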

The target in experiment [4] is T1, Aurora kinase A (Homo sapiens) (UniProt O14965).
T1 sequence (whole entry): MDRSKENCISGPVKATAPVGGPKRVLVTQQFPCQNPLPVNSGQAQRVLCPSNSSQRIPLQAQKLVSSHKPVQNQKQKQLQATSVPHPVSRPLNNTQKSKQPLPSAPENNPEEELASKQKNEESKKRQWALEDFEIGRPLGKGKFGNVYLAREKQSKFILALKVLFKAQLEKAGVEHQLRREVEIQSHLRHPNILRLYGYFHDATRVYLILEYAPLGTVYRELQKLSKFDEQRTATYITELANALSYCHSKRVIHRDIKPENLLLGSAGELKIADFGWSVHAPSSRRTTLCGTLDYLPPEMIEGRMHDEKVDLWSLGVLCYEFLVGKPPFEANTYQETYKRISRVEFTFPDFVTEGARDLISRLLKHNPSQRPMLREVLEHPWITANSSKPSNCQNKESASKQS
The experiment is described as follows: Inhibition of His-tagged human full length recombinant AURKA expressed in baculovirus expression system at 100 nM by Z'-LYTE assay. In a few lines: as §1

Experiment [5] deals with BaF3. Description: Cytotoxicity against mouse BaF3 cells harboring EGFR del19/T790M/C797S triple mutant assessed as inhibition of cell proliferation measured after 72 hrs by MTS assay. In kind it is functional, cell-based. The method, boiled down:
(§2)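 Ba/F3 cells carrying the respective EGFR triple mutant, grown in RPMI-1640 with 2 mM glutamine and 10% FBS at 37°C, 5% CO2. Seeded 20000 cells/well and treated the same day with increasing concentrations (DMSO ≤0.1% final). Viability read by MTS after 72 h, expressed as % inhibition versus untreated controls; at least three independent experiments.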
In general terms: Tetrazolium dyes change colour on reduction, which living cells bring about.

In experiment [6] the target is RAC-beta serine/threonine-protein kinase (Homo sapiens) (UniProt P31751). The experiment is described as follows: Inhibition of His-tagged full length human recombinant AKT2 expressed in baculovirus expression system at 100 nM by Z'-LYTE assay. The method, boiled down: as §1
Experiment [7] concerns the target T2, Epidermal growth factor receptor (Homo sapiens, UniProt P00533, C797S/L858R/T790M). Description: Inhibition of EGFR L858R/T790M/C797S triple mutant (unknown origin) using fluoresceine-labelled poly-GT peptide as substrate preincubated with enzyme for 3 hrs followed by substrate and ATP addition by TR-FRET assay. (In general: TR-FRET usually uses a lanthanide donor and a delayed reading to cut background.)

Experiment [8] deals with Rho-associated protein kinase 1 (Homo sapiens) (UniProt Q13464). Description: Inhibition of GST-tagged human recombinant ROCK1 (1 to 535 residues) expressed in baculovirus expression system at 100 to 1000 nM by Z'-LYTE assay. Conditions: dose 100-1000 nM.
The target of experiment [9] is Cyclin-dependent kinase 5 (Homo sapiens) (UniProt Q00535). The experiment is described as follows: Inhibition of GST/His-tagged human full length recombinant CDK5 expressed in baculovirus expression system at 100 nM by Z'-LYTE assay. In a few lines:
as §1

The target of experiment [10] is Proto-oncogene tyrosine-protein kinase Src (Homo sapiens) (UniProt P12931). Description: Inhibition of C-terminal His-tagged human recombinant SRC expressed in baculovirus expression system at 100 nM by Z'-LYTE assay. In a few lines:
as §1

In experiment [11] the target is T3, AMP-activated protein kinase, AMPK (Homo sapiens) (UniProt P54646+O43741+P54619+Q9UGJ0+Q9Y478+Q13131+Q9UGI9). Description: Inhibition of human recombinant AMPK at 100 nM by Z'-LYTE assay. Type of experiment: protein-complex assay. The method, boiled down: as §1
In experiment [12] the target is Tyrosine-protein kinase Blk (Homo sapiens) (UniProt P51451). The experiment is described as follows: Inhibition of His-tagged human full length recombinant BLK expressed in baculovirus expression system at 100 nM by Z'-LYTE assay. In a few lines:
as §1

In experiment [13] the target is Cyclin-dependent kinase 2 (Homo sapiens) (UniProt P24941). Description: Inhibition of human recombinant CDK2 at 100 nM by Z'-LYTE assay. The method, boiled down: as §1
The target of experiment [14] is T2, Epidermal growth factor receptor. The experiment is described as follows: Inhibition of EGFR L858R/T790M/C797S triple mutant (unknown origin) using fluoresceine-labelled poly-GT peptide as substrate incubated for 1 hr by TR-FRET assay.
The subject of experiment [15] is BaF3. Description: Cytotoxicity against mouse BaF3 cells harboring EGFR L858R/T790M/C797S triple mutant assessed as inhibition of cell proliferation measured after 72 hrs by MTS assay. Type of experiment: functional, cell-based. In a few lines: as §2
The target in experiment [16] is Epidermal growth factor receptor (Homo sapiens, UniProt P00533). In kind it is ADME.
The target of experiment [17] is Cyclin-dependent kinase 5 (Homo sapiens) (UniProt Q00535). Description: Inhibition of GST/His-tagged human full length recombinant CDK5 expressed in baculovirus expression system at 1 uM by Z'-LYTE assay. The method, boiled down: as §1
Experiment [18] deals with Epidermal growth factor receptor (Homo sapiens), P00533 [L858R,T790M,C797S]. The experiment is described as follows: Inhibition of EGFR L858R/T790M/C797S triple mutant (unknown origin) expressed in mouse Ba/F3 cells assessed as inhibition of EGF-stimulated receptor phosphorylation at 1 uM incubated for 4 hrs followed by washing with buffer solution and later incubation in drug-free medium for 2 to 8 hrs followed by EGF stimulation by western blot analysis. In kind it is cell-based. Conditions: BaF3. In a few lines:
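Ba/F3 cells expressing EGFR L858R/T790M/C797S exposed to 1 μM for 4 h, washed extensively with PBS, and allowed to recover in fresh drug-free medium for 2, 4 or 8 h. Cells then stimulated with 100 ng/ml EGF for 10 min. pEGFR (Tyr1068), total EGFR and actin detected by western blot.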
Background: Immunoblotting shows a protein as a band on a membrane.

Experiment [19] deals with Mitogen-activated protein kinase 3 (Homo sapiens) (UniProt P27361). The experiment is described as follows: Inhibition of GST-tagged human full length recombinant ERK1 expressed in Escherichia coli at 1 uM by Z'-LYTE assay. In a few lines: as §1
In experiment [20] the target is T3, AMP-activated protein kinase, AMPK (Homo sapiens). The experiment is described as follows: Inhibition of human recombinant AMPK at 1 uM by Z'-LYTE assay. In kind it is protein-complex assay. The method, boiled down: as §1
Experiment [21] deals with T1, Aurora kinase A (Homo sapiens). Description: Inhibition of His-tagged human full length recombinant AURKA expressed in baculovirus expression system at 1 uM by Z'-LYTE assay. The method, boiled down:
as §1

Cyclin-dependent kinase 5 (Homo sapiens), sequence (Q00535 whole entry, looked up): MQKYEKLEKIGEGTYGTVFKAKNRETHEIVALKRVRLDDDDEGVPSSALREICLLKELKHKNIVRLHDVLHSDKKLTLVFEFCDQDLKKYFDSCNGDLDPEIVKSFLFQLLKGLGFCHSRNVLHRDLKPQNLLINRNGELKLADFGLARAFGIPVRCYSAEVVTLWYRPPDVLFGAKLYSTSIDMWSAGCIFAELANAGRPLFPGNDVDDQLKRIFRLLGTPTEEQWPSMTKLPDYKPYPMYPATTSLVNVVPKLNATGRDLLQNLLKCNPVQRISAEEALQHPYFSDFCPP
Tyrosine-protein kinase Blk (Homo sapiens), sequence (P51451 2-505 limits assumed): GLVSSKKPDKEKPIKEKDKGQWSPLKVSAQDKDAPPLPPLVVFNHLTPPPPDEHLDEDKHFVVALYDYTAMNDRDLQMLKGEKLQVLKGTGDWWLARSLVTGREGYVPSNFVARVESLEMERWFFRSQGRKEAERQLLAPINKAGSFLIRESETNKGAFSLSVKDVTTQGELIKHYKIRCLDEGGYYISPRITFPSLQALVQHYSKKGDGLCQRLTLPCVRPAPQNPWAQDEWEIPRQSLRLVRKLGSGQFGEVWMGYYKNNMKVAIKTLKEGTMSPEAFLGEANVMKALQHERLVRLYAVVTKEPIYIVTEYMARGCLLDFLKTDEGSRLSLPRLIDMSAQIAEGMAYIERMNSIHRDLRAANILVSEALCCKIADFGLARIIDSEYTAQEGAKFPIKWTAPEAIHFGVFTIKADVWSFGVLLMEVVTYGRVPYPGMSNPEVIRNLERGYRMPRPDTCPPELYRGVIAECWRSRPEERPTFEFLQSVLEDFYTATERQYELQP
Proto-oncogene tyrosine-protein kinase Src (Homo sapiens), sequence (P12931 2-536 limits assumed): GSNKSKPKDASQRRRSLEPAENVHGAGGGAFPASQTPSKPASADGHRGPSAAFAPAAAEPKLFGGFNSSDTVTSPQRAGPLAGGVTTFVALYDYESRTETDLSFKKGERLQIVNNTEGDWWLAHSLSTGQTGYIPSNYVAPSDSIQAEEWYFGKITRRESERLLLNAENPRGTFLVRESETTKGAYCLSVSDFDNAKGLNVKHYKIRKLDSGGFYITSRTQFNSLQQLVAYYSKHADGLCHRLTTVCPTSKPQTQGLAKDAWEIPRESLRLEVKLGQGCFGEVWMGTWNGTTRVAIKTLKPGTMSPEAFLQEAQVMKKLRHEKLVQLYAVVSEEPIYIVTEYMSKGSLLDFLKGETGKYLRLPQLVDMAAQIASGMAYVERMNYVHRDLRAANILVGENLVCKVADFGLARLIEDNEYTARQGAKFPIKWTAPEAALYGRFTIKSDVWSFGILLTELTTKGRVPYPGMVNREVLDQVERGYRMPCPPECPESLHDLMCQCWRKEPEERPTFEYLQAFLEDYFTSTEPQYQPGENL
Tyrosine-protein kinase Lck (Homo sapiens), sequence (P06239 2-509 limits assumed): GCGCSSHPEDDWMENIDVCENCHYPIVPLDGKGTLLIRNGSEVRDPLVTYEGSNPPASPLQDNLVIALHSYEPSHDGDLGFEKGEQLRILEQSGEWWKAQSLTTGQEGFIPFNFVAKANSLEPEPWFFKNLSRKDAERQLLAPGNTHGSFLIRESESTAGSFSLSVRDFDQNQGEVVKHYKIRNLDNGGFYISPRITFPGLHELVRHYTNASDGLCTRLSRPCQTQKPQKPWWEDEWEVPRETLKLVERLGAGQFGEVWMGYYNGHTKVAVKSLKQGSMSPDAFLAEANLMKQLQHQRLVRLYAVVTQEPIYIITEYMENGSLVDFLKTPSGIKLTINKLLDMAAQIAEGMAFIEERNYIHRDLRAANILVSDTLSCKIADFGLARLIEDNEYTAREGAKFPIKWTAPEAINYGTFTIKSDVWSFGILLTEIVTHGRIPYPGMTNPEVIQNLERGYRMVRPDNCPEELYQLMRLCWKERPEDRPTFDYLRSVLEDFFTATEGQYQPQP
RAC-beta serine/threonine-protein kinase (Homo sapiens), sequence (P31751 whole entry): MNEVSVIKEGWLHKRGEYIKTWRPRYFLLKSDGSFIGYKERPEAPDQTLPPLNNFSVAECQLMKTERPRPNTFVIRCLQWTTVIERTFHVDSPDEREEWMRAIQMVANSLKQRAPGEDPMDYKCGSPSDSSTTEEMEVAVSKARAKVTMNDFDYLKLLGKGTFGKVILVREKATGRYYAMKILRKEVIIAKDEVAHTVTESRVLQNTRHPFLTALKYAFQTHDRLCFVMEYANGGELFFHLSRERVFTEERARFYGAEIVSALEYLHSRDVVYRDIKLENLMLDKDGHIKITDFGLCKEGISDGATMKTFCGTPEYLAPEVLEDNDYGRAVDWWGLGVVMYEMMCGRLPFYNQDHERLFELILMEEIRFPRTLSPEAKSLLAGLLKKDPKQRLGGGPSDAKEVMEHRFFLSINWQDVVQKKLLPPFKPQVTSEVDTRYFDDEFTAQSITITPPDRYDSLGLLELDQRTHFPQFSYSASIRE
Mitogen-activated protein kinase 3 (Homo sapiens), sequence (P27361 whole entry): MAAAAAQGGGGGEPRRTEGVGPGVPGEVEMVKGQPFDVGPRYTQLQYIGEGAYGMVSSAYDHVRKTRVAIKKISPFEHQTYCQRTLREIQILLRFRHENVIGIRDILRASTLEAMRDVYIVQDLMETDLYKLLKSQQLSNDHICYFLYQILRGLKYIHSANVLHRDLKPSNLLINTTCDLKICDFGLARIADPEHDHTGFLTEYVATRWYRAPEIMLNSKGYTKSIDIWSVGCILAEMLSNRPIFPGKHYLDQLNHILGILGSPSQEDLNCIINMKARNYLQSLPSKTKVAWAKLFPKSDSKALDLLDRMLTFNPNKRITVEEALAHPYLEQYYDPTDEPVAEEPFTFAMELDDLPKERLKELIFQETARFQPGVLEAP
Rho-associated protein kinase 1 (Homo sapiens), sequence (Q13464 2-1354 limits assumed): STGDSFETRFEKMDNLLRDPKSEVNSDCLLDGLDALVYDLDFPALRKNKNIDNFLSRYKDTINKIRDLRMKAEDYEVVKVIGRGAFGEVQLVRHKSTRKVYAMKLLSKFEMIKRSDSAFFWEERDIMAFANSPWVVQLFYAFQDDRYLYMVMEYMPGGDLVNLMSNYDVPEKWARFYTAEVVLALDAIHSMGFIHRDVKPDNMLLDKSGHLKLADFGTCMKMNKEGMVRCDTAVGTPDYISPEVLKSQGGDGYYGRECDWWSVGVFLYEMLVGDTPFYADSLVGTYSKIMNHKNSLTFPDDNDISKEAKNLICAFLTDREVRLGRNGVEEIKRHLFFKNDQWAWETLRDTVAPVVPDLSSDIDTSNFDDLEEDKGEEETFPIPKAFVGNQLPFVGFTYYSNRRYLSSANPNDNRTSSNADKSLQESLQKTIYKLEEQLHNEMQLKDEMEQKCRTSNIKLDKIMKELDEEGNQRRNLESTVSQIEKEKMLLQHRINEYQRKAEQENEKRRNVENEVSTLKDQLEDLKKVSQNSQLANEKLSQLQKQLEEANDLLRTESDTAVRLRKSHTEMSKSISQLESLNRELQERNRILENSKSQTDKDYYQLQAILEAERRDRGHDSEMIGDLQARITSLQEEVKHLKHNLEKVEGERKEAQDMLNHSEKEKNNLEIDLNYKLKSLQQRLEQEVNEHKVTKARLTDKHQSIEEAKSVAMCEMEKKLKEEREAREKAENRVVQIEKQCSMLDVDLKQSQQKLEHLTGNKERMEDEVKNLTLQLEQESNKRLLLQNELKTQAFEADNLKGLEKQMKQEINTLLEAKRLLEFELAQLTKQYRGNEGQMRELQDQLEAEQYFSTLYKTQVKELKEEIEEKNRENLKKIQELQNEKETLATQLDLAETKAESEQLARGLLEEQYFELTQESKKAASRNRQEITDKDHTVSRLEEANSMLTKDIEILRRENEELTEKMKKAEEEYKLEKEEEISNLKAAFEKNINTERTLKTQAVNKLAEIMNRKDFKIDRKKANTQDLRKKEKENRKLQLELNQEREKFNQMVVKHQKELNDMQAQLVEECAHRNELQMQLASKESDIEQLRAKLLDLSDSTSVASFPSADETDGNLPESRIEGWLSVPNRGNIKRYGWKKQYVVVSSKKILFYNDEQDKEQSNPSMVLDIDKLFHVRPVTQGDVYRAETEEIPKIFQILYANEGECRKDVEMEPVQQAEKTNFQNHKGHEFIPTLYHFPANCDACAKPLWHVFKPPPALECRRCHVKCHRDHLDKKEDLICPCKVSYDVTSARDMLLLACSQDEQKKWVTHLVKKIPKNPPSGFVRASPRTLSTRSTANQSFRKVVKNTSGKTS

As to `C#CCNC(=O)c1cc(Nc2cc(C3CC3)[nH]n2)nc(N2CCN(Cc3ccc(S(=O)(=O)F)cc3)CC2)n1`, the Activity in experiment [1] was < 25%. Further, in [2], the Ratio IC50 is 40. For the same molecule, the inhibition entry in experiment [3], in experiment [4], in [6], in experiment [9], in experiment [10] and in experiment [11] was “Active” throughout. Moreover, the inhibition result in [12] and in [13] was “Active” each time. Besides, the outcome in the experiment on BaF3 [5] and in the experiment on BaF3 [15] was Active. Moreover, the IC50 in experiment [7] turned out to be 6 nM; in experiment [14] it was 244 nM. For the same molecule, in experiment [8], the inhibition result is “inactive”.

On to `COc1cc(N2CCN(C(C)=O)CC2)ccc1Nc1ncc(Cl)c(Nc2ccc(NCc3ccc(S(=O)(=O)F)cc3)cc2)n1`, for which the half-inhibitory concentration (IC50) in experiment [16] is 210 nM; in experiment [7], 1.5 nM; in [14] it was 110 nM; in the experiment on BaF3 [15] (BaF3, 72 h), 500 nM. In experiment [1], the Activity is < 25%. Moreover, the Ratio IC50 in [2] came to 70. In addition, the inhibition entry in [3], in [6], in [18], in experiment [9], in experiment [10] and in experiment [11] was “inactive” each time. For the same molecule, the inhibition result in [12] and in [13] was “inactive” in each case. The inhibition was 30% in experiment [4]; 90% in experiment [17]; < 25% in experiment [19]; 100% in experiment [20]; 100% in [21]. Besides, the result in the experiment with BaF3 [5] was inactive.
